Measured values taken from ChEMBL document CHEMBL5537160, “Design, Synthesis, Pharmacology, and In Silico Studies of (1S,2S,3S)-2-((S)-Amino(carboxy)methyl)-3-(carboxymethyl)cyclopropane-1-carboxylic Acid (LBG30300): A Picomolar Potency Subtype-Selective mGlu2 Receptor Agonist” (J Med Chem, 2024).
The source made the active and inactive calls. The rule behind the calls is not given here.

Tests used:
[1] = Cmax in C57BL/6 mouse plasma at 10 mg/kg, iv measured after 0.25 hrs by LC-MS/MS analysis; type: ADME, organism-based
Outline: (§1)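 Mice given a single 10 mg/kg IV dose; plasma and brain concentrations sampled at 0.25, 1.0 and 4.0 h, means ± error per timepoint.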

[2] = Cmax in C57BL/6 mouse plasma at 10 mg/kg, iv measured after 1 hr by LC-MS/MS analysis; type: ADME, organism-based; outline: as §1
[3] = Cmax in C57BL/6 mouse plasma at 10 mg/kg, iv measured after 4 hrs by LC-MS/MS analysis; type: ADME, organism-based; outline: as §1
[4] = Cmax in C57BL/6 mouse brain at 10 mg/kg, iv measured after 0.25 hrs by LC-MS/MS analysis; type: ADME, organism-based; outline: as §1
[5] = Cmax in C57BL/6 mouse brain at 10 mg/kg, iv measured after 1 hrs by LC-MS/MS analysis; type: ADME, organism-based; outline: as §1
[6] = Cmax in C57BL/6 mouse brain at 10 mg/kg, iv measured after 4 hrs by LC-MS/MS analysis; type: ADME, organism-based; outline: as §1
[7] = Half life in C57BL/6 mouse plasma at 10 mg/kg, iv by LC-MS/MS analysis; type: ADME, organism-based; outline: as §1
[8] = Unbound brain to plasma concentration ratio in C57BL/6 mouse at 10 mg/kg, iv […] by LC-MS/MS analysis; type: ADME, organism-based; conditions: read-out: K(p,uu,brain)
[9] = target: Metabotropic glutamate receptor 1 (Rattus norvegicus) (UniProt P23385); experiment: Antagonist activity at rat mGlu1 transfected in HEK293 cells by IP-one HTRF assay; type: functional, cell-based
Outline: (§2)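 HEK293 cells transiently electroporated with rat receptor plasmid plus EAAC1 Glu transporter, plated 150 000 cells/well on polyornithine, serum-free Glutamax DMEM ≥2 h before assay. At 24 h, washed in Krebs buffer and stimulated 30 min with compound in 50 mM LiCl. IP1 read by HTRF, at least duplicates, EC50 from 2–5 experiments.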

[10] = target: Metabotropic glutamate receptor 2 (Rattus norvegicus) (UniProt P31421); experiment: Antagonist activity at rat mGlu2 transfected in HEK293 cells co-transfected with chimeric Gqi9 incubated for 30 mins by IP-one HTRF assay; type: functional, cell-based
[11] = target: Metabotropic glutamate receptor 3 (Rattus norvegicus) (UniProt P31422); experiment: Antagonist activity at rat mGlu3 transfected in HEK293 cells co-transfected with chimeric Gqi9 incubated for 30 mins by IP-one HTRF assay; type: functional, cell-based
[12] = target: Metabotropic glutamate receptor 4 (Rattus norvegicus) (UniProt P31423); experiment: Antagonist activity at rat mGlu4 transfected in HEK293 cells co-transfected with chimeric Gqi9 incubated for 30 mins by IP-one HTRF assay; type: functional, cell-based
Outline: (§3)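 Rat group II/III receptor co-electroporated into HEK293 with chimeric Gqi9 and EAAC1 transporter, serum-free medium ≥2 h pre-assay. At 24 h post-transfection, Krebs wash, then 30 min compound exposure with 50 mM LiCl. IP1 accumulation quantified by HTRF kit, at least duplicate runs, mean of 2–5 experiments.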

[13] = target: Metabotropic glutamate receptor 5 (Rattus norvegicus) (UniProt P31424); experiment: Antagonist activity at rat mGlu5 transfected in HEK293 cells by IP-one HTRF assay; type: functional, cell-based; outline: as §2
[14] = target: Metabotropic glutamate receptor 6 (Rattus norvegicus) (UniProt P35349); experiment: Antagonist activity at rat mGlu6 transfected in HEK293 cells co-transfected with chimeric Gqi9 incubated for 30 mins by IP-one HTRF assay; type: functional, cell-based; outline: as §3
[15] = target: Metabotropic glutamate receptor 7 (Rattus norvegicus) (UniProt P35400); experiment: Antagonist activity at rat mGlu7 transfected in HEK293 cells co-transfected with chimeric Gqi9 incubated for 30 mins by IP-one HTRF assay; type: functional, cell-based; outline: as §3
[16] = target: Metabotropic glutamate receptor 8 (Rattus norvegicus) (UniProt P70579); experiment: Antagonist activity at rat mGlu8 transfected in HEK293 cells co-transfected with chimeric Gqi9 incubated for 30 mins by IP-one HTRF assay; type: functional, cell-based; outline: as §3
[17] = target: Metabotropic glutamate receptor 1 (Rattus norvegicus, UniProt P23385); experiment: Agonist activity at rat mGlu1 transfected in HEK293 cells by IP-one HTRF assay; type: functional, cell-based; outline: as §2
[18] = target: Metabotropic glutamate receptor 5 (Rattus norvegicus, UniProt P31424); experiment: Agonist activity at rat mGlu5 transfected in HEK293 cells by IP-one HTRF assay; type: functional, cell-based
Outline: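 HEK293 cells transiently electroporated with rat receptor plasmid plus the high-affinity Glu transporter EAAC1. Cells were grown in DMEM with 10% FBS and seeded on polyornithine-coated wells at 150 000 cells/well. Medium was switched to serum-free Glutamax DMEM ≥2 h before assay. At 24 h cells were washed in Krebs buffer and stimulated 30 min with agonist plus 50 mM LiCl. IP1 read by IP-One HTRF; ≥ duplicates.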

[19] = target: T1, Metabotropic glutamate receptor 2 (Rattus norvegicus, UniProt P31421); experiment: Agonist activity at rat mGlu2 transfected in HEK293 cells co-transfected with chimeric Gqi9 incubated for 30 mins by IP-one HTRF assay; type: functional, cell-based; outline: as §3
[20] = target: T2, Metabotropic glutamate receptor 3 (Rattus norvegicus, UniProt P31422); experiment: Agonist activity at rat mGlu3 transfected in HEK293 cells co-transfected with chimeric Gqi9 incubated for 30 mins by IP-one HTRF assay; type: functional, cell-based
[21] = target: Metabotropic glutamate receptor 4 (Rattus norvegicus, UniProt P31423); experiment: Agonist activity at rat mGlu4 transfected in HEK293 cells co-transfected with chimeric Gqi9 incubated for 30 mins by IP-one HTRF assay; type: functional, cell-based; outline: as §3
[22] = target: Metabotropic glutamate receptor 6 (Rattus norvegicus, UniProt P35349); experiment: Agonist activity at rat mGlu6 transfected in HEK293 cells co-transfected with chimeric Gqi9 incubated for 30 mins by IP-one HTRF assay; type: functional, cell-based; outline: as §3
[23] = target: Metabotropic glutamate receptor 7 (Rattus norvegicus, UniProt P35400); experiment: Agonist activity at rat mGlu7 transfected in HEK293 cells co-transfected with chimeric Gqi9 incubated for 30 mins by IP-one HTRF assay; type: functional, cell-based; outline: as §3
[24] = target: Metabotropic glutamate receptor 8 (Rattus norvegicus, UniProt P70579); experiment: Agonist activity at rat mGlu8 transfected in HEK293 cells co-transfected with chimeric Gqi9 incubated for 30 mins by IP-one HTRF assay; type: functional, cell-based; outline: as §3
Rattus norvegicus [25] = species on record: Rattus norvegicus; experiment: Selectivity ratio of EC50 for rat mGlu3 to EC50 for rat Glu2
[26] = target: T1, Metabotropic glutamate receptor 2; experiment: Agonist activity at SNAP tagged rat mGlu2 transfected HEK293 cells by TR-FRET assay; type: functional, cell-based
[27] = target: T1, Metabotropic glutamate receptor 2; experiment: Agonist activity at SNAP tagged rat mGlu2 transfected HEK293 cells preincubated with antagonist LY-341495 followed by compound addition by TR-FRET assay; type: functional, cell-based
[28] = target: T2, Metabotropic glutamate receptor 3; experiment: Agonist activity at SNAP tagged rat mGlu3 transfected HEK293 cells preincubated with antagonist LY-341495 followed by compound addition by TR-FRET assay; type: functional, cell-based
Rattus norvegicus [29] = species on record: Rattus norvegicus; experiment: Selectivity ratio of EC50 for SNAP tagged rat mGlu3 to EC50 for SNAP tagged rat mGlu2
Outline: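 Ratio of EC50 at SNAP-tagged rat mGlu3 to mGlu2, both measured by TR-FRET conformational assay in HEK293 after LY341495 preincubation and washing; Lumi4-Tb/Green labeling, 337 nm excitation, 620/520 nm emission.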

[30] = target: Metabotropic glutamate receptor 7 (Rattus norvegicus) (UniProt P35400); experiment: Agonist activity at rat mGlu7 transfected in HEK293 cells co-transfected with chimeric Gqi9 at 3000 uM incubated for 30 mins by IP-one HTRF assay relative to control; type: functional, cell-based; conditions: filed as agonist
Outline: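 Rat receptor was co-electroporated into HEK293 cells with chimeric Gqi9, for phospholipase C coupling, and with the EAAC1 Glu transporter. Cells were seeded on polyornithine at 150 000 cells/well and moved to serum-free Glutamax DMEM ≥2 h before assay. At 24 h cells were washed in Krebs buffer and given compound at 3000 μM with 50 mM LiCl for 30 min. IP1 measured by HTRF kit; response expressed as % of control; ≥ duplicates.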

[31] = target: T2, Metabotropic glutamate receptor 3; experiment: Agonist activity at rat mGlu3 transfected in HEK293 cells assessed as inositol phosphate accumulation; type: functional, cell-based
[32] = Cmax in CSF of C57BL/6 mouse at 100 mg/kg, po by LC-MS/MS analysis; type: ADME, organism-based, Cerebrospinal fluid
[33] = Cmax in C57BL/6 mouse plasma at 100 mg/kg, po by LC-MS/MS analysis; type: ADME, organism-based
[34] = Cmax in C57BL/6 mouse brain at 100 mg/kg, po by LC-MS/MS analysis; type: ADME, organism-based
[35] = Half life in C57BL/6 mouse plasma at 100 mg/kg, po by LC-MS/MS analysis; type: ADME, organism-based
[36] = Half life in C57BL/6 mouse brain at 100 mg/kg, po by LC-MS/MS analysis; type: ADME, organism-based
[37] = target: T2, Metabotropic glutamate receptor 3; experiment: Agonist activity at rat mGlu3; type: functional

Metabotropic glutamate receptor 7 (Rattus norvegicus), sequence (P35400 whole entry): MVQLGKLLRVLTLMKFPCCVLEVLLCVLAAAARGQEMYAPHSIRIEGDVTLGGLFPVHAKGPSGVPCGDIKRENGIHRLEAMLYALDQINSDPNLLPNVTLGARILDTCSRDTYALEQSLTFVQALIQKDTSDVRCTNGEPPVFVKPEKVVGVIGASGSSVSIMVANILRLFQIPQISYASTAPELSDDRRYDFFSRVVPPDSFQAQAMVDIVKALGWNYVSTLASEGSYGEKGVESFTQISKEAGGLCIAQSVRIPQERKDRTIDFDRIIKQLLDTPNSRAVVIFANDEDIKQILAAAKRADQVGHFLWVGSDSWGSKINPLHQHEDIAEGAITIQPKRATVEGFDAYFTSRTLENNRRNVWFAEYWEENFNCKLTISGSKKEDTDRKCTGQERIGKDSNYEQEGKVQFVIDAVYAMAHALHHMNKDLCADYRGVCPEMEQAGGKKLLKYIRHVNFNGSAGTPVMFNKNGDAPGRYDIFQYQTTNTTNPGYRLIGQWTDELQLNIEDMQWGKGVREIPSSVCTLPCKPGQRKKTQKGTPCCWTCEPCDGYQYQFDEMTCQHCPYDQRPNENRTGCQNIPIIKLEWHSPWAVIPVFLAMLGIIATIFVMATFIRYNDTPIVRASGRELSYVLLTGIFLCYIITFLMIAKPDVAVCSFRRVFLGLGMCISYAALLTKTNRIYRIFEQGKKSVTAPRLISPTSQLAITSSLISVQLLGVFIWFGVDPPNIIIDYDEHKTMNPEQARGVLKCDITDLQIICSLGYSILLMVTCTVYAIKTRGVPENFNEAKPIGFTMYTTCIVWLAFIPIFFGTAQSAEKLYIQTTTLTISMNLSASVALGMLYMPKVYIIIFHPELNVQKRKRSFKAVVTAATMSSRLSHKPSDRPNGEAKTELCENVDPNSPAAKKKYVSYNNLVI
Metabotropic glutamate receptor 2 (Rattus norvegicus), sequence (P31421 19-872 limits assumed): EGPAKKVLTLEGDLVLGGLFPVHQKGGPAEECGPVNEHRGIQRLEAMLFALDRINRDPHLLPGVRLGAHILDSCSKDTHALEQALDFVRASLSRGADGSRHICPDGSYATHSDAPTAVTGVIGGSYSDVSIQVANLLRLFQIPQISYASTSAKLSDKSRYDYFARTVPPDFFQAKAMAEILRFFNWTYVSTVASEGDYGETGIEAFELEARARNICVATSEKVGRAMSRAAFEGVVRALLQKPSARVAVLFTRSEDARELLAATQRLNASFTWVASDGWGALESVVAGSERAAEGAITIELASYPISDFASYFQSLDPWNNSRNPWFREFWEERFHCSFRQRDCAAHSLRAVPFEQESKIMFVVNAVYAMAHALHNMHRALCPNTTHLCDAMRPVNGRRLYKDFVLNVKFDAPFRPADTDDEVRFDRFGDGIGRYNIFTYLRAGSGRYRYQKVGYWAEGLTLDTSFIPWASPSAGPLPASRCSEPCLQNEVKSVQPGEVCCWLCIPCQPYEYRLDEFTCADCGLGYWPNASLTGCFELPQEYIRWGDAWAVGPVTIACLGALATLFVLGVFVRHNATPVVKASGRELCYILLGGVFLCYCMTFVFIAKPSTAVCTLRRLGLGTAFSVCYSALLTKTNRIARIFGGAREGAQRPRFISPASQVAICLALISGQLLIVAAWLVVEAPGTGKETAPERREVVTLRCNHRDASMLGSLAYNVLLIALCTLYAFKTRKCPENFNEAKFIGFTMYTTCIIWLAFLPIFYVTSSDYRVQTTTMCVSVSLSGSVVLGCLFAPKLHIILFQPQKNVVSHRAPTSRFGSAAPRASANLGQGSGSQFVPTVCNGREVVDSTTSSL
Metabotropic glutamate receptor 3 (Rattus norvegicus), sequence (P31422 23-879 limits assumed): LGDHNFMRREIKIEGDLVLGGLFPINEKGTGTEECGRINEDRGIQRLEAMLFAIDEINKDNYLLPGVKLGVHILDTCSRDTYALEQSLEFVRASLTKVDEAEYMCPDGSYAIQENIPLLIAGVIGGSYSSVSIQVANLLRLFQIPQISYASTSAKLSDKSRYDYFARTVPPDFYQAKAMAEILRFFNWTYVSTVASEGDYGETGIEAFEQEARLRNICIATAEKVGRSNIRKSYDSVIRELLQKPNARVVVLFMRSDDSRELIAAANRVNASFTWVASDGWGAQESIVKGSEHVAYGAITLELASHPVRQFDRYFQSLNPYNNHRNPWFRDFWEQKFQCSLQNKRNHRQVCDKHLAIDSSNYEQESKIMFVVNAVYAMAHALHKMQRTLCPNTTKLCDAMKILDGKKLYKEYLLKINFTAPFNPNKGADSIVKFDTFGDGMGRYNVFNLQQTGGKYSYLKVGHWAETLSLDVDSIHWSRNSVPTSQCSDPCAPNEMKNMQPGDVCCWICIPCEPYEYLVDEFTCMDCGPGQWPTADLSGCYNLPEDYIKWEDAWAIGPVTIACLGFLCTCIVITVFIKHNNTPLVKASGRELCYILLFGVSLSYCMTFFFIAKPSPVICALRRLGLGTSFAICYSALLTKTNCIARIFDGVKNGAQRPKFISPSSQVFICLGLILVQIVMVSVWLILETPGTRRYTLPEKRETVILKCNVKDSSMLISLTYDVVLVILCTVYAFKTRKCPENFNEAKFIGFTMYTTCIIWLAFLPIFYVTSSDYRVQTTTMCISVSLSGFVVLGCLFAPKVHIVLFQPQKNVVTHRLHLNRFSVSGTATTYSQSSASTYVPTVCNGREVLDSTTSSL
Metabotropic glutamate receptor 4 (Rattus norvegicus), sequence (P31423 whole entry): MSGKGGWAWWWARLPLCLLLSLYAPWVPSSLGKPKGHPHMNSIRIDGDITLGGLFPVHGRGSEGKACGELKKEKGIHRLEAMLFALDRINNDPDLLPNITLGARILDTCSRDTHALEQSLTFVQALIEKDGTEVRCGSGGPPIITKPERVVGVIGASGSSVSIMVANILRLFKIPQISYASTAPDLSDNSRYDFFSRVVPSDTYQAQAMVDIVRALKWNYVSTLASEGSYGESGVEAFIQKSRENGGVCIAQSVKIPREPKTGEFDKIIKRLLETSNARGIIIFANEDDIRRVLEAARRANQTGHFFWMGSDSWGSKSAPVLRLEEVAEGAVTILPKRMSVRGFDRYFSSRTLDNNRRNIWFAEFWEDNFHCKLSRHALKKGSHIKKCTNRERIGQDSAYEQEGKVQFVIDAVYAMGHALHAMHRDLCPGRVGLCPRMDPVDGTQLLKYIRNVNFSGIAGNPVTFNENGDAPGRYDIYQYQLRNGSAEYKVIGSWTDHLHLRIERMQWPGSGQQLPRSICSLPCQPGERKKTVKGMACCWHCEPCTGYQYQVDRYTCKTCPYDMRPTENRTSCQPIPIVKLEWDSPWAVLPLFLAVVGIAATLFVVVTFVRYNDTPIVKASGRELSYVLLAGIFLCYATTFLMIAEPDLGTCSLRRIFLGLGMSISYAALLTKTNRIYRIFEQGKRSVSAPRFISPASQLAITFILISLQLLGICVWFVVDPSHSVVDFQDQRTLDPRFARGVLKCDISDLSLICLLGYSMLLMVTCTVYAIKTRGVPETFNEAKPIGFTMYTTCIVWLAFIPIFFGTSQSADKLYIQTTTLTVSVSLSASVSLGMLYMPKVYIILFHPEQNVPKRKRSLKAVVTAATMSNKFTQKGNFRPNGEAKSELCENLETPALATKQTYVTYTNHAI
Metabotropic glutamate receptor 4, sequence (P31423 whole entry): as above
Metabotropic glutamate receptor 8 (Rattus norvegicus), sequence (P70579 whole entry): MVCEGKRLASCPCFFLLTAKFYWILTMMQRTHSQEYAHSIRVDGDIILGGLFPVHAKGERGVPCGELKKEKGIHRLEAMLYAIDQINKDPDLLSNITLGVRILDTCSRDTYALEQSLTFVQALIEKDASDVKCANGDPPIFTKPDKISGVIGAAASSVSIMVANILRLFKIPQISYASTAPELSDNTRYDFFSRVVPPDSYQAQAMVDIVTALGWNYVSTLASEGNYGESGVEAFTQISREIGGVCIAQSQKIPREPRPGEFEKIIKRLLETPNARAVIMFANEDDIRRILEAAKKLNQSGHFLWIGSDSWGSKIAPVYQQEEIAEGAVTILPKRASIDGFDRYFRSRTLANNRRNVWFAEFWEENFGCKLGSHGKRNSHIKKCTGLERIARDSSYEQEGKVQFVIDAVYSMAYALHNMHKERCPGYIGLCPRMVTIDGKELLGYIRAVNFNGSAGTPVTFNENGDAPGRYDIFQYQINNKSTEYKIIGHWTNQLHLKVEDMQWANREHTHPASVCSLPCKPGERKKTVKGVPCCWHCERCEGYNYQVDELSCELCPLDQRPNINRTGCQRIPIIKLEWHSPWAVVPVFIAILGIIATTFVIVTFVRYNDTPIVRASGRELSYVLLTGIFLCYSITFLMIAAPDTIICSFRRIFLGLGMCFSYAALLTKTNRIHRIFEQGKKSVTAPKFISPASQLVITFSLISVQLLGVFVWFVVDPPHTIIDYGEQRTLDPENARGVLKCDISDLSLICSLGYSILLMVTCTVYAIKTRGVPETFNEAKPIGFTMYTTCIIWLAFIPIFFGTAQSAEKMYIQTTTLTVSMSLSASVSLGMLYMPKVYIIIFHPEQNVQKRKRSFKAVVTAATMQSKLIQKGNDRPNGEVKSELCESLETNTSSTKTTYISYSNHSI
Metabotropic glutamate receptor 8, sequence (P70579 whole entry): as above
Metabotropic glutamate receptor 7, sequence (P35400 whole entry): as the sequence (P35400 whole entry) above

Compound | Activity [9] | Activity [10] | Activity [11] | Activity [12] | Activity [13] | Activity [14] | Activity [15] | Activity [16] | EC50 ([18]; read-out: EC50) | EC50 ([21]; read-out: EC50) | EC50 ([22]; read-out: pEC50 (converted)) | EC50 ([24]; read-out: EC50) | EC50 ([24]; read-out: pEC50 (converted)) | EC50 [28] | other results
Cl.N[C@H](C(=O)O)[C@H]1[C@H](CC(=O)O)[C@@H]1C(=O)O | inactive | inactive | inactive | inactive | inactive | inactive | inactive | inactive | > 30000 nM | 110 nM | 245 nM | 97 nM | 35.5 nM | 11500 nM | Cmax [1]: 5360 ng/mL; Cmax [2]: 583 ng/mL; Cmax [3]: 50 ng/mL; Cmax [4]: 86 ng/g; Cmax [5]: 75 ng/g; Cmax [6]: 68 ng/g; half-life [7]: 0.5 h; Kp uu [8]: 0.02; EC50 [17]: > 30000 nM; EC50 ([19]; read-out: EC50): 1 nM; EC50 ([19]; read-out: pEC50 (converted)): 0.575 nM; EC50 [20]: 373 nM; EC50 ([21]; read-out: pEC50 (converted)): 35.5 nM; EC50 ([22]; read-out: EC50): 280 nM; EC50 [23]: > 30000 nM; Ratio EC50 (Rattus norvegicus [25]): 620; EC50 ([26]; read-out: EC50): 13 nM; EC50 ([26]; read-out: pEC50 (converted)): 22.4 nM; EC50 [27]: 22 nM; Ratio EC50 (Rattus norvegicus [29]): 513
N[C@@H](CCP(=O)(O)O)C(=O)O | inactive | inactive | inactive | inactive | inactive | inactive | inactive | inactive | – | 180 nM | 2290 nM | 290 nM | 174 nM | – | Activity [30]: 100%
N[C@@H](Cn1oc(=O)[nH]c1=O)C(=O)O [QUISQUALATE] | inactive | inactive | inactive | inactive | inactive | inactive | inactive | inactive | 27 nM | – | – | – | – | – | EC50 ([18]; read-out: pEC50 (converted)): 40.7 nM
N[C@H](C(=O)O)C1[C@@H](C(=O)O)[C@@H]1C(=O)O (stereo not given in full) | – | – | – | – | – | – | – | – | – | – | – | – | – | – | EC50 [31]: 90 nM
N[C@@]1(C(=O)O)CC[C@H]2[C@H](C(=O)O)[C@H]21 | – | – | – | – | – | – | – | – | – | – | – | – | – | 4800 nM | Cmax [32]: 14 ng/g; Cmax [33]: 2120 ng/mL; Cmax [34]: 76 ng/g; half-life [35]: 6.8 h; half-life [36]: 69 h; EC50 [37]: 27 nM
